In PubChem BioAssay AID493230 (Broad Institute, 2011) one finds activation and AC40 data, which are given here for 87 compounds.

Where “and” joins values, the source holds several entries; their conditions need not be identical. Equal values may be shown once. Calls of active or inactive are those of the source.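 Rule for the calls: active = VEGF mRNA rise whose fitted curve reaches 40% activation within the highest concentration tested on that sample; inactive = the rest, including effects opposite to expected.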

Test system in the first assay: not listed separately
Kind of assay: activators raising VEGF transcript levels via HIF – cell-based, U2OS, RT-PCR, dry powder, set 3, orthogonal assay for HIF pathway activator project, dose response (AID 493230). To be noted: U2OS VEGF mRNA induction, RT-PCR; at 38 µM (top of the series). In outline:
(§1)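 Assay system – human osteosarcoma U2OS cells, endogenous VEGF-A mRNA · Input – 2,000 cells/well · Schedule – 24 h plating, then 24 h compound exposure at 37 °C · Technique – TaqMan RT-PCR, VEGF-A vs beta-actin · Control set – DMSO as negative control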
Consider `CN(C)CCNC(=O)c1cc(-c2ccccc2)on1`, for which the activation was -3.96% (inactive).

For `O=C(NCc1ccccc1)c1cc(-c2ccccc2)on1`, the activation was -3.24% (inactive).

Take `O=C(NC1Cc2ccccc2C1)c1cc(-c2ccccc2)on1`: the activation is -6% (inactive).

With `Cn1c(NC(=O)c2cc(-c3ccccc3)on2)nc2ccccc21`, the activation was -8.77% (inactive).

As for `O=C(Nc1nc(-c2ccccc2)cs1)c1cc(-c2ccccc2)on1`, the activation is 12.2% (inactive).

Take `O=C(Nc1cnc2ccccc2c1)c1cc(-c2ccccc2)on1`: the activation is 4.77% (inactive).

For `O=C(c1cc(-c2ccccc2)on1)N1CCC(N2CCCC2)CC1`, the activation is 5.5% (inactive).

Turning to `O=C(NCC1CCCCC1)c1cc(-c2ccccc2)on1`, the activation is 5.37% (inactive).

On to `Cc1cccc(CNC(=O)c2cc(-c3ccccc3)on2)c1`, for which the activation was 9.8% (inactive).

`O=C(c1cc(-c2ccccc2)on1)N1CCC(CO)CC1`: the activation is 2.91% (inactive).

On to `O=C(NCCN1CCCCC1)c1cc(-c2ccccc2)on1`, for which the activation was 2.31% (inactive).

For `O=C(Nc1ccc2ccccc2n1)c1cc(-c2ccccc2)on1`, the activation was 6.04% (inactive).

Take `Cc1ccc(NC(=O)c2cc(-c3ccccc3)on2)cn1`: the activation was 4.97% (inactive).

In the case of `Cc1ccc(CNC(=O)c2cc(-c3ccccc3)on2)cc1`, the activation was -2.87% (inactive).

Turning to `O=C(c1cc(-c2ccccc2)on1)N1CCC(N2CCOCC2)CC1`, the activation was 12.2% (inactive).

On to `O=C(Nc1ncc(-c2ccccc2)o1)c1cc(-c2ccccc2)on1`, for which the activation was 6.52% (inactive).

For `O=C(Nc1nnc(-c2ccccc2)s1)c1cc(-c2ccccc2)on1`, the activation was 2.88% (inactive).

`O=C(c1cc(-c2ccccc2)on1)N1CCc2cccnc21`: the activation was -0.596% (inactive).

As to `CN1CCN(C(=O)c2cc(-c3ccccc3)on2)CC1`, the activation was -2.38% (inactive).

The subject of another assay is U2OS VEGF mRNA induction, RT-PCR. The description is as above.
Details: not given
Summed up: as §1
As to `c1ccc(-c2nnc(-c3ccccn3)nc2N2CCC(N3CCOCC3)CC2)cc1`, the AC40 was 6.33 µM.

Take `c1ccc(-c2nnc(-c3ccccn3)nc2NCC2CCCCC2)cc1`: the AC40 was 1.4 µM.

As to `CC(Nc1nc(-c2ccccn2)nnc1-c1ccccc1)c1ccccc1` (configuration not stated), the AC40 is 1.55 µM.

As to `O=C(NCCCn1ccnc1)c1cc(-c2ccccc2)on1`, the AC40 was 17.2 µM.

Take `Cc1cccc(Nc2nc(-c3ccccn3)nnc2-c2ccccc2)n1`: the AC40 was 2.98 µM.

On to `c1ccc(-c2nnc(Nc3nc(-c4ccccn4)nnc3-c3ccccc3)s2)cc1`, for which the AC40 is 1.08 µM.

As to `c1ccc(-c2nnc(-c3ccccn3)nc2Nc2cnc3ccccc3n2)cc1`, the AC40 was 1.48 µM.

For the compound `c1ccc(-c2cccc(CNc3nc(-c4ccccn4)nnc3-c3ccccc3)c2)cc1`, the AC40 is 0.529 µM.

For `c1ccc(CNc2nc(-c3ccccn3)nnc2-c2ccccc2)cc1`, the AC40 was 1.45 µM.

Regarding `C=CCNc1nc(-c2ccccn2)nnc1-c1ccccc1`, the AC40 was 4.08 µM.

With `O=C(c1cc(-c2ccccc2)on1)N1CCN(c2ccncc2)CC1`, the AC40 is 35.8 µM.

Take `Oc1ccc(CNC2CCc3ccccc32)c2cccnc12` (configuration not stated): the AC40 was 27.1 µM.

On to `c1ccc(-c2nnc(-c3ccccn3)nc2N2CCC(c3ccccc3)C2)cc1` (configuration not stated), for which the AC40 was 1.05 µM.

In the case of `Cc1cccc(NC(=O)c2cc(-c3ccccc3)on2)n1`, the AC40 was > 38 µM (inactive).

In the case of `OCC1CCN(Cc2ccc(O)c3ncccc23)CC1`, the AC40 is 2.6 µM.

Take `O=C(NC1CCc2ccccc2C1)c1cc(-c2ccccc2)on1` (configuration not stated): the AC40 is > 38 µM (inactive).

As to `C[C@@H](Nc1nc(-c2ccccn2)nnc1-c1ccccc1)C1CCCCC1`, the AC40 was 0.545 µM.

As to `O=C(Nc1cn2ccccc2n1)c1cc(-c2ccccc2)on1`, the AC40 was 5.31 µM.

With `c1ccc(-c2nnc(-c3ccccn3)nc2NCc2ccccn2)cc1`, the AC40 is 4.1 µM.

As for `O=C(NCCCCO)c1cc(-c2ccccc2)on1`, the AC40 was 9.04 µM.

For `c1ccc(-c2nnc(-c3ccccn3)nc2N2CCN(c3ccncc3)CC2)cc1`, the AC40 was 2.91 µM.

Turning to `Cc1ccc(Nc2nc(-c3ccccn3)nnc2-c2ccccc2)cn1`, the AC40 was 4.94 µM.

On to `C[C@H](Nc1nc(-c2ccccn2)nnc1-c1ccccc1)C1CCCCC1`, for which the AC40 is 1.06 µM.

As for `c1ccc(-c2csc(Nc3nc(-c4ccccn4)nnc3-c3ccccc3)n2)cc1`, the AC40 was 0.495 µM.

In the case of `COc1ccccc1N1CCN(Cc2ccc(O)c3ncccc23)CC1`, the AC40 was 0.384 µM.

Consider `OCC1CCN(c2nc(-c3ccccn3)nnc2-c2ccccc2)CC1`, for which the AC40 was 10.9 µM.

As for `Oc1ccc(CNC2Cc3ccccc3C2)c2cccnc12`, the AC40 was 12.9 µM.

Turning to `Oc1ccc(CN2CCC3CCCCC3C2)c2cccnc12` (configuration not stated), the AC40 was 1.58 µM.

Consider `Cc1ccc(CNc2nc(-c3ccccn3)nnc2-c2ccccc2)cc1`, for which the AC40 is 1.01 µM.

Regarding `c1ccc(-c2nnc(-c3ccccn3)nc2NCC2CC2)cc1`, the AC40 is 2.29 µM.

Regarding `C[C@@H](Nc1nc(-c2ccccn2)nnc1-c1ccccc1)c1ccccc1`, the AC40 was 1.45 µM.

With `c1ccc(-c2nnc(-c3ccccn3)nc2Nc2nc3ccccc3s2)cc1`, the AC40 was 0.427 µM.

For the compound `c1ccc(-c2nnc(-c3ccccn3)nc2NCCN2CCOCC2)cc1`, the AC40 was 7.65 µM.

On to `c1ccc(CCNc2nc(-c3ccccn3)nnc2-c2ccccc2)cc1`, for which the AC40 is 5.17 µM.

In the case of `Clc1cccc(CNc2nc(-c3ccccn3)nnc2-c2ccccc2)c1`, the AC40 was 0.953 µM.

`N#CC1(c2ccccc2)CCN(Cc2ccc(O)c3ncccc23)CC1`: the AC40 was 31.9 µM.

As to `O=C(NCCN1CCOCC1)c1cc(-c2ccccc2)on1`, the AC40 was 29.1 µM.

`CCCCNC(=O)c1cc(-c2ccccc2)on1`: the AC40 is 25 µM.

For `CC(C)(C)OC(=O)N1CCN(Cc2ccc(O)c3ncccc23)CC1`, the AC40 is 9.12 µM.

With `CN(C)c1nc(-c2ccccn2)nnc1-c1ccccc1`, the AC40 is 6.76 µM.

Take `O=C(Nc1ncc2ccccc2n1)c1cc(-c2ccccc2)on1`: the AC40 was 29.4 µM.

`CC(C)(C)CCNC(=O)c1cc(-c2ccccc2)on1`: the AC40 was > 38 µM (inactive).

On to `Cc1ccccc1CNC(=O)c1cc(-c2ccccc2)on1`, for which the AC40 was > 38 µM (inactive).

`Cn1c(-c2ccccc2)cnc1Nc1nc(-c2ccccn2)nnc1-c1ccccc1`: the AC40 was 4.51 µM.

As to `Oc1ccc(CN2CCC(Cc3ccccc3)CC2)c2cccnc12`, the AC40 was 6.73 µM.

For `c1ccc(-c2nnc(-c3ccccn3)nc2NCc2cccnc2)cc1`, the AC40 is 3.44 µM.

Regarding `c1ccc(-c2nnc(-c3ccccn3)nc2N2CCC(C3CCCCC3)C2)cc1` (configuration not stated), the AC40 was 0.535 µM.

With `c1ccc(-c2nnc(-c3ccccn3)nc2NCCc2ccccn2)cc1`, the AC40 is 6.47 µM.

On to `c1ccc(-c2cnc(Nc3nc(-c4ccccn4)nnc3-c3ccccc3)s2)cc1`, for which the AC40 is 0.433 µM.

On to `CC(C)(C)c1ccc(CNc2nc(-c3ccccn3)nnc2-c2ccccc2)cc1`, for which the AC40 was 0.401 µM.

With `c1ccc(-c2ccc(CNc3nc(-c4ccccn4)nnc3-c3ccccc3)cc2)cc1`, the AC40 is 0.276 µM.

Turning to `O=C(Nc1nc2ccccc2s1)c1cc(-c2ccccc2)on1`, the AC40 is > 38 µM (inactive).

In the case of `CC1CN(Cc2ccc(O)c3ncccc23)CC(C)O1` (configuration not stated), the AC40 is 12.5 µM.

Turning to `COc1cccc(CNc2nc(-c3ccccn3)nnc2-c2ccccc2)c1`, the AC40 is 1.21 µM.

Consider `CN1CCN(c2nc(-c3ccccn3)nnc2-c2ccccc2)CC1`, for which the AC40 is 5.84 µM.

Regarding `Cc1ccccc1CNc1nc(-c2ccccn2)nnc1-c1ccccc1`, the AC40 is 0.853 µM.

Turning to `O=C(NCCCO)c1cc(-c2ccccc2)on1`, the AC40 is 15.7 µM.

For `Cc1cccc(CNc2nc(-c3ccccn3)nnc2-c2ccccc2)c1`, the AC40 is 1.48 µM.

As to `CC(C)(C)CCNc1nc(-c2ccccn2)nnc1-c1ccccc1`, the AC40 is 0.782 µM and 0.753 µM.

Regarding `COc1ccc(CNc2nc(-c3ccccn3)nnc2-c2ccccc2)cc1`, the AC40 is 1.24 µM.

`c1ccc(-c2nnc(-c3ccccn3)nc2NCCCN2CCOCC2)cc1`: the AC40 is 6.44 µM.

With `Cc1ccc(CNc2nc(-c3ccccn3)nnc2-c2ccccc2)cc1C`, the AC40 is 0.83 µM.

For `Cn1c(-c2ccccc2)cnc1NC(=O)c1cc(-c2ccccc2)on1`, the AC40 was 24.6 µM.

As to `O=C(NCCCN1CCOCC1)c1cc(-c2ccccc2)on1`, the AC40 is 28 µM.

Regarding `O=C(NCC1CC1)c1cc(-c2ccccc2)on1`, the AC40 is 24.9 µM.

On to `c1ccc(-c2nnc(-c3ccccn3)nc2NCC2CCOCC2)cc1`, for which the AC40 is 6.69 µM.

Regarding `OCCCNc1nc(-c2ccccn2)nnc1-c1ccccc1`, the AC40 was 8.68 µM.

With `Oc1ccc(CN2CCc3ccccc3C2)c2cccnc12`, the AC40 was 3.02 µM and 6.18 µM.
